ChEMBL document CHEMBL1131117, “Pyrimidine thioethers: a novel class of HIV-1 reverse transcriptase inhibitors with activity against BHAP-resistant HIV” (J Med Chem, 1998)

What was measured:
[1] = target: Human immunodeficiency virus type 1 reverse transcriptase (Human immunodeficiency virus 1) (UniProt Q72547); assay: Inhibitory activity against HIV-1 reverse transcriptase (wild type) at 10 uM dose
Procedure, shortened: (§1)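 Recombinant HIV-1 RT homodimers (wild type or P236L mutant) were tested with compound at a single 10 µM concentration and reported as % inhibition. Reactions ran at 28 °C for 10 min and were stopped with 10% trichloroacetic acid. Acid-precipitated product was collected on glass fibre filters and counted for radioactivity.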

[2] = test system: Human immunodeficiency virus type 1 reverse transcriptase (Human immunodeficiency virus 1), Q72547 [P236L]; assay: Inhibitory activity against HIV-1 reverse transcriptase (P236L) at 10 uM dose; procedure, shortened: as §1
[3] = target: Human immunodeficiency virus type 1 reverse transcriptase (Human immunodeficiency virus 1, UniProt Q72547, P236L); assay: Inhibition of HIV-1 reverse transcriptase (P236L)
Procedure, shortened: (§2)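 HIV-1 RT homodimers (wild type or P236L) were assayed by radiolabel incorporation at 28 °C for 10 min and stopped with 10% trichloroacetic acid. Acid-insoluble product was filter-captured and counted. IC50 was derived from inhibition measured at eight drug concentrations.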

[4] = target: T1, Human immunodeficiency virus type 1 reverse transcriptase (Human immunodeficiency virus 1, UniProt Q72547); assay: Inhibition of HIV-1 reverse transcriptase (wild type)
Procedure, shortened: (§3)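 Wild-type HIV-1 RT homodimer run at 28 °C for 10 min. The reaction is stopped with 10% (v/v) trichloroacetic acid, and the acid-precipitated product is collected on glass fiber filters and counted for radioactivity. Compounds are screened as % inhibition at 10 µM, and IC50 values are determined from eight drug concentrations.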

MT4 [5] = assay: Concentration of drug that inhibited p24 production by 90% in infected MT-4 cells against HIV-1MF-DLV; type: functional; details: Homo sapiens
MT4 [6] = assay: Concentration of drug that inhibited p24 production by 90% in infected MT-4 cells against HIV-1-WT; type: functional; details: Homo sapiens
MT4 [7] = assay: concentration of drug that inhibited p24 production by 90% in infected MT-4 cells against HIV-1-WT; type: functional; details: Homo sapiens
[8] = test system: Human immunodeficiency virus type 1 reverse transcriptase (Human immunodeficiency virus 1), Q72547 [P236L]; assay: inhibitory activity against HIV-1 reverse transcriptase (P236L) at 10 uM dose (IC50 determined in 8 drug concentrations); procedure, shortened: as §2
MT4 [9] = assay: concentration of drug that inhibited p24 production by 90% in infected MT-4 cells against HIV-1MF-DLV; type: functional; details: Homo sapiens
[10] = target: Human immunodeficiency virus type 1 reverse transcriptase (Human immunodeficiency virus 1) (UniProt Q72547); assay: inhibitory activity against HIV-1 reverse transcriptase (wild type) at 10 uM dose (IC50 determined in 8 drug concentrations); procedure, shortened: as §2
[11] = target: T1, Human immunodeficiency virus type 1 reverse transcriptase; assay: inhibitory activity against HIV-1 reverse transcriptase (wild type; procedure, shortened: as §3
[12] = target: Human immunodeficiency virus type 1 reverse transcriptase (Human immunodeficiency virus 1) (UniProt Q72547); assay: inhibitory activity against HIV-1 reverse transcriptase (wild type) at 10 uM dose; procedure, shortened: as §1

| SMILES | inhibition [1] | inhibition [2] | other results |
| --- | --- | --- | --- |
| CC(C)(C)c1ccc(CSc2nc(N)cc(Cl)n2)cc1 | 37% | 56% | – |
| COC(=O)/C=C/CSc1nc(N)cc(Cl)n1 | 78% | 93% | IC50 [3]: 930 nM; IC50 [4]: 5250 nM |
| Clc1cc(NC2CCCCC2)nc(SCc2ccccc2)n1 | 26% | 6% | – |
| COc1cccc(CSc2nc(N)cc(Cl)n2)c1 | 70% | 97% | IC90 (MT4 [5]): 3210 nM; IC50 [3]: 160 nM; IC90 (MT4 [6]): 270 nM; IC50 [4]: 980 nM |
| Nc1cc(Cl)nc(SCC2=Cc3ccccc3CC2)n1 | 71% | 87% | – |
| CCCNc1cc(Cl)nc(SCc2ccccc2)n1 | 14% | 30% | – |
| Clc1cc(Cl)nc(SCc2ccccc2)n1 | 19% | 25% | – |
| Nc1cc(Cl)nc(SCC2=CCCc3ccccc32)n1 | 47% | 88% | IC50 [3]: 600 nM; IC50 [4]: 16000 nM |
| Nc1cc(Cl)nc(SCc2ccc3ccccc3c2)n1 | – | – | IC90 (MT4 [7]): 220 nM; IC50 [3]: 150 nM; inhibition [8]: 96%; IC90 (MT4 [9]): 2760 nM; IC50 [4]: 460 nM; inhibition [10]: 87% |
| Nc1cc(Cl)nc(SCc2ccc(-c3ccccc3)cc2)n1 | 8% | 20% | – |
| Nc1cc(Cl)nc(SCCc2ccccc2)n1 | 33% | 12% | – |
| COc1ccc(CSc2nc(N)cc(Cl)n2)cc1 | 25% | 63% | – |
| Nc1cc(Cl)nc(SCc2ccccc2)n1 | – | – | IC50 [3]: 1470 nM; IC50 [4]: 6660 nM |
| Nc1cc(Cl)nc(SCC(=O)O)n1 | 0% | 0% | – |
| CCCCCCCCCSc1nc(N)cc(Cl)n1 | 0% | 0% | – |
| CCN(CC)C(=O)CSc1nc(N)cc(Cl)n1 | 14% | 14% | – |
| Nc1cc(Cl)nc(SCc2cc3c(cc2Cl)OCO3)n1 | 98% | 99% | IC50 [3]: 16 nM; IC50 [11]: 85 nM |
| Nc1cc(Cl)nc(S(=O)(=O)Cc2cccc(Br)c2)n1 | – | 14% | – |
| COC(=O)c1cccc(CSc2nc(N)cc(Cl)n2)c1 | 93% | 94% | IC50 [3]: 230 nM; IC50 [4]: 330 nM |
| Nc1cc(N2CCCC2)nc(SCc2ccccc2)n1 | 3% | 0% | – |
| Nc1cc(Cl)nc(SC/C=C/c2ccccc2)n1 | 96% | 98% | IC90 (MT4 [7]): 150 nM; IC50 [3]: 70 nM; IC90 (MT4 [9]): 5050 nM; IC50 [4]: 190 nM |
| Nc1cc(Cl)nc(OCc2ccc3ccccc3c2)n1 | 63% | 80% | – |

| SMILES | inhibition [1] | inhibition [2] | other results |
| --- | --- | --- | --- |
| Nc1cc(Cl)nc(SCc2cccc(C(F)(F)F)c2)n1 | 80% | 91% | – |
| Clc1cc(-n2ccnc2)nc(SCc2ccc3ccccc3c2)n1 | 12% | 17% | – |
| Cc1cccc(CSc2nc(N)cc(Cl)n2)c1 | – | – | IC90 (MT4 [7]): 110 nM; IC50 [3]: 50 nM; inhibition [8]: 98%; IC90 (MT4 [9]): 1760 nM; IC50 [4]: 280 nM; inhibition [10]: 96% |
| Nc1cc(Cl)nc(OCc2cccc3ccccc23)n1 | 2% | 67% | – |
| COC(=O)c1ccc(CSc2nc(N)cc(Cl)n2)cc1 | 6% | 15% | – |
| CN(C)C(=O)/C=C/CSc1nc(N)cc(Cl)n1 | – | – | IC90 (MT4 [7]): 90 nM; IC50 [3]: 70 nM; inhibition [8]: 99%; IC90 (MT4 [9]): 740 nM; IC50 [4]: 200 nM; inhibition [10]: 99% |
| CCNC(=O)/C=C/CSc1nc(N)cc(Cl)n1 | 40% | 55% | – |
| OCCCNc1cc(Cl)nc(SCc2ccccc2)n1 | 17% | 3% | – |
| Nc1cc(Cl)nc(SCc2cc(Cl)cc(Cl)c2)n1 | – | 65% | – |
| Nc1cc(Cl)nc(SCc2cc(Br)cc(Br)c2)n1 | – | 73% | – |
| CCOC(=O)CCSc1nc(N)cc(Cl)n1 | 11% | 7% | – |
| Nc1cc(Cl)nc(SCc2cccc(Br)c2)n1 | 94% | 97% | IC90 (MT4 [7]): 350 nM; IC50 [3]: 140 nM; IC90 (MT4 [9]): 4520 nM; IC50 [4]: 760 nM |
| CC(=O)Nc1cc(Cl)nc(SCc2ccc3ccccc3c2)n1 | 30% | 53% | – |
| Nc1cc(O)nc(SCc2ccc3ccccc3c2)n1 | 10% | 4% | – |
| N#Cc1cc(N)nc(SCc2ccc3ccccc3c2)n1 | 84% | 93% | – |
| Cc1ccccc1CSc1nc(N)cc(Cl)n1 | 2% | 0% | – |
| Clc1cc(N2CCCCC2)nc(SCc2ccccc2)n1 | 47% | 47% | – |
| CCN(CC)C(=O)/C=C/CSc1nc(N)cc(Cl)n1 | – | – | IC90 (MT4 [7]): 20 nM; IC50 [3]: 50 nM; inhibition [8]: 99%; IC90 (MT4 [9]): 110 nM; IC50 [4]: 60 nM; inhibition [10]: 98% |
| Cc1ccc(CSc2nc(N)cc(Cl)n2)cc1 | 3% | 5% | – |
| Nc1cc(Cl)nc(CCc2ccc3ccccc3c2)n1 | – | 12% | – |
| Nc1ccnc(SCc2ccc3ccccc3c2)n1 | – | 71% | inhibition [12]: 50% |
| Nc1cc(Cl)nc(OCc2ccccc2)n1 | 1% | 44% | – |

| SMILES | inhibition [1] | inhibition [2] | other results |
| --- | --- | --- | --- |
| Clc1cc(-c2ccccc2)nc(SCc2ccc3ccccc3c2)n1 | – | 5% | – |
| Nc1cc(Cl)nc(SCc2cccc(Cl)c2)n1 | – | 65% | – |
| CC1(C)CCC(C)(C)c2cc(CSc3nc(N)cc(Cl)n3)ccc21 | 7% | 23% | – |
| Cc1cc(N)nc(SCc2ccccc2)n1 | 0% | 4% | – |
| Clc1ccnc(SCc2ccc3ccccc3c2)n1 | 61% | 86% | – |
| Nc1cc(Cl)nc(SCc2cccc(F)c2)n1 | – | 79% | – |
| Nc1cc(Cl)nc(SCc2ccc(Cl)c(Cl)c2)n1 | 80% | 94% | IC50 [3]: 62 nM; IC50 [4]: 490 nM |
| Nc1cc(Cl)nc(SCc2cccc(I)c2)n1 | – | 89% | – |
| NNc1cc(Cl)nc(SCc2ccccc2)n1 | – | 31% | – |
| Cc1cccc(COc2nc(N)cc(Cl)n2)c1 | 25% | 72% | – |
| Clc1cc(Cl)nc(SCc2ccc3ccccc3c2)n1 | 0% | 23% | – |
| Nc1cc(Cl)nc([S+]([O-])Cc2cccc(Br)c2)n1 (stereo not given) | – | 40% | – |
| Nc1cc(Cl)nc(SCC2CCCCC2)n1 | 37% | 13% | – |
| Nc1cc(Cl)nc([S+]([O-])Cc2ccc3ccccc3c2)n1 (stereo not given) | 45% | 75% | – |
| Nc1cc(Cl)nc(SCc2ccc3c(c2)OCO3)n1 | 82% | 95% | – |
| Clc1cc(N2CCCC2)nc(SCc2ccccc2)n1 | 35% | 41% | – |
| C/C=C/CSc1nc(N)cc(Cl)n1 | 5% | 47% | – |
| Nc1cc(Cl)nc(NCc2ccc3ccccc3c2)n1 | 9% | 17% | – |
| Nc1cc(C(F)(F)F)nc(SCc2ccc3ccccc3c2)n1 | 94% | 94% | IC50 [3]: 430 nM; IC50 [4]: 290 nM |
| Nc1cc(Cl)nc(SCc2cccc3ccccc23)n1 | 89% | 96% | – |
| CCOC(=O)c1cc(N)nc(SCc2ccc3ccccc3c2)n1 | 17% | 24% | – |
